Bioassay records: PubChem BioAssay, The Scripps Research Institute Molecular Screening Center
Shown are actives, neighbours in structure and some others; about 1.4% of the full set was active somewhere.
TDP2 inh: human TDP2 enzyme inhibitors, primary screen, biochemical, epi absorbance, recombinant enzyme. Tyrosyl-DNA phosphodiesterase 2 (Homo sapiens), O95551. T5PNP hydrolysis, p-nitrophenol absorbance 415 nm. inhibition, % at 12.8 µM. 370,000 compounds, 0.34% hits. AID 720702, 2013;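 active = inhibition above the mean of all tested compounds plus 3 SD, set per campaign, cut at about 25% in these data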;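 note: 0% = DMSO with enzyme and 100% = buffer with substrate but no TDP2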
Target sequence (O95551 whole entry, looked up): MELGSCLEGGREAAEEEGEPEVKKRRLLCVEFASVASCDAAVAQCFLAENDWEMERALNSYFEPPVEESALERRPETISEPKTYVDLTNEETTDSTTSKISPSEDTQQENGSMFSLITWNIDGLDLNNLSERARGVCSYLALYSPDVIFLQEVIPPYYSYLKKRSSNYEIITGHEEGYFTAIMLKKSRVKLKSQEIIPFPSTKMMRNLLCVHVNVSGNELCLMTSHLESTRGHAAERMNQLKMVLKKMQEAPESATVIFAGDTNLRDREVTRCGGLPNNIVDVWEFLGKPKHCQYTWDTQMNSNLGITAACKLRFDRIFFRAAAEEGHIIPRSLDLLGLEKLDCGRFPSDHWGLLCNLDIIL
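Evaluation: % inhibition relative to enzyme-containing and enzyme-free wells. Material: recombinant human TDP2. Benchmarks: enzyme-free and DMSO wells. Timing: enzyme reaction with compound for 2 h at 37 °C. Compound dosing: 12.8 µM only. Measured by: p-Nitrophenol epi absorbance. Reagent: T5PNP substrate at 5 mM, a TopII-DNA adduct mimic. Replication: single well per compound.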
PAD4 inh: human PAD4 inhibitors, primary screen, biochemical, fluorescence polarization, 1536-well format | AID 485272, 2010 | 330,000 compounds, 0.41% hits | inhibition, % at 6.36 µM | recombinant PAD4, RCA probe fluorescence polarization;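 active = percent inhibition above a cutoff equal to the mean of all tested compounds plus 3 SD, cut at about 15% in these data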;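 note: 0% = PAD4 with RCA probe and DMSO and 100% = probe without PAD4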
GSTO1 inh: inhibitors of recombinant GSTO1, primary screen, counter-screen for RBBP9 inhibitor project, biochemical, fluorescence polarization; Glutathione S-transferase omega-1 (Homo sapiens), P78417; activity-based probe fluorescence polarization; inhibition, % at 5.96 µM; 300,000 compounds, 1.1% hits; AID 1974, 2009;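 active = inhibition above the campaign mean inhibition plus 3 SD, cut at about 35% in these data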;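 note: 0% = GSTO1-1 with DMSO and 100% = wells lacking GSTO1-1 enzyme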
Target sequence (P78417 whole entry, looked up): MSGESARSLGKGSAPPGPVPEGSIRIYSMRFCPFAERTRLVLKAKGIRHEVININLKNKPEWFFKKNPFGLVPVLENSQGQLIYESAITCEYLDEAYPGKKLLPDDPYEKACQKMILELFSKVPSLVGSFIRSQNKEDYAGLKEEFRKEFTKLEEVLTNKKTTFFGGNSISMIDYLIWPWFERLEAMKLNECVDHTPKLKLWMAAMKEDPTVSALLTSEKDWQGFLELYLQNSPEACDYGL
Fh CTSL1 inh: Fasciola hepatica cathepsin L1 inhibitors, primary screen, counter-screen for PFM18AAP inhibitor project, biochemical, QFRET, fluorogenic peptide substrate. recombinant F. hepatica cathepsin L1, Z-Leu-Arg-MCA fluorescence. inhibition, % at 5.96 µM. 300,000 compounds, 0.49% hits. AID 1906, 2009;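 active = inhibition above the mean of all tested compounds plus 3 SD, set per screening campaign, cut at about 17% in these data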;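 note: 0% = plate median of test compound wells and 100% = 1 µM Z-Phe-Ala-diazomethylketone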
GSTO1 inh conf: GSTO1 inhibitor hit confirmation, counter-screen for RBBP9 inhibitor project, biochemical, fluorescence polarization, triplicate; shares compounds with GSTO1 inh; recombinant GSTO1, probe fluorescence polarization; inhibition, % at 5.96 µM; 2,400 compounds, 54% hits; AID 2176, 2009;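 active = inhibition above the primary screen's cutoff, its mean inhibition plus 3 SD, cut at about 35% in these data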;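 note: loss of polarization as inhibitors block binding of rhodamine sulfonate ester activity probe; 0% = GSTO1 with DMSO and 100% = wells lacking GSTO1 enzyme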
PAD4 confirm: human PAD4 inhibitors, confirmation, biochemical, fluorescence polarization; shares compounds with PAD4 inh; recombinant PAD4, RCA probe fluorescence polarization; inhibition, % at 6.36 µM; 1,200 compounds, 28% hits;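 active = mean inhibition across replicates above the hit cutoff set by the earlier primary screen, cut at about 15% in these data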;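 note: inhibitors block active-site labeling by the probe so polarization falls; 0% = PAD4 with probe and DMSO and 100% = probe without PAD4 enzyme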
* = called active by the depositor; · = no result shown.

SMILES	TDP2 inh	PAD4 inh	GSTO1 inh	Fh CTSL1 inh	GSTO1 inh conf	PAD4 confirm
CC1(S(=O)(=O)O)CC(=O)c2ccccc2C1=O (stereo unspecified)	8.8	-0.3	73.8*	2.4	73.5*	·
O=C1/C(=C/C=C/c2ccco2)SC(=S)N1NS(=O)(=O)c1ccccc1	22.0	64.7*	-3.2	11.8	·	2.8
COc1cc(/C=C2\SC(N)=NC2=O)cc(Br)c1O	-6.1	-6.5	61.3*	10.3	65.6*	·
CNC(=O)C1(CC(C)C)C=CCN1C(C)=O (stereo unspecified)	0.3	-5.2	-3.1	-1.4	·	·
COC(=O)/C(=C/Nc1ccc(O)cc1)[N+](=O)[O-]	7.5	68.1*	75.4*	2.4	6.5	1.6
COc1cc2c(C#N)c(N3CCCCC3)nc(N)c2c(N)n1	9.5	-7.1	-1.7	2.0	·	·
CCn1c(SCC(=O)Nc2ccc(C(N)=O)cc2)nc2sc(C)c(C)c2c1=O	0.1	·	·	·	·	·
O=C(O)c1[nH]c2ccccc2c1C(c1ccccc1)c1c(C(=O)O)[nH]c2ccccc12	-1.4	0.2	37.6*	0.2	29.6	·
CCN(CC)c1ccc(C=NNC(=O)Cc2cc(=O)[nH][nH]2)c(O)c1	-5.1	·	·	·	·	·
CC(=O)OC12CCCN(C1)/C(=C/c1ccc(Cl)cc1)C2 (stereo unspecified)	-9.9	·	·	·	·	·
COC(=O)c1ccccc1NC1=C/C(=N\S(=O)(=O)c2cccs2)c2ccccc2C1=O	12.0	37.5*	78.9*	51.6*	84.1*	35.4*
O=C(NCCO)c1ccc2nc(-c3ccco3)c(-c3ccco3)nc2c1	47.0*	30.5*	75.4*	9.4	56.6*	-5.5
Cc1ccc([C@H]2C[C@H](O)[C@@H](n3cc(C4CC4)nn3)CN2Cc2cccs2)cc1	-6.0	·	·	·	·	·
CCC[C@H]1[C@@H](OC(=O)NCc2ccccc2Cl)CC[C@@]23CCCN2C(=O)CCC[C@@H]13	3.1	·	·	·	·	·
COCCCOc1cc(NCc2ccccc2)c2ncn(C(C)C)c2c1	13.1	-8.4	·	·	·	·
COc1cc(OC)cc(C2=Cc3ccccc3C(CC(C)=O)N2c2ccc(C#CC3(N)CCCCC3)cc2)c1 (stereo unspecified)	-3.9	·	·	·	·	·
N#CCCN(CCC#N)C(=O)C1c2ccccc2Oc2ccccc21	7.2	100.8*	51.9*	-2.5	9.7	7.5
Clc1ccc(C[n+]2csc3ccccc32)cc1	12.7	19.1*	-4.4	-7.0	·	33.7*
CCOC(=O)c1cc(S(=O)(=O)Nc2ccc(OC)cc2OC)cn1C	16.5	30.7*	-4.7	-3.9	·	-3.4
COc1ccc2[nH]cc(C(C)c3ccccc3O)c2c1 (stereo unspecified)	8.5	·	·	·	·	·
COc1cc(C2C(C#N)=C(N)Oc3n[nH]c(-c4ccncc4)c32)cc(OC)c1OC (stereo unspecified)	16.3	11.5	6.8	1.6	·	·
COC(=O)[C@H](C(C)C)N1Cc2nnn(Cc3ccccc3)c2-c2cc(F)ccc2S1(=O)=O	1.2	·	·	·	·	·
COc1ccc2c(c1C(=O)/C=C/c1ccccc1)OC(C)(C)C=C2	1.2	·	·	·	·	·
O=C1C(Cl)=C(N2CCC(C(=O)O)CC2)C(=O)c2ccccc21	·	19.6*	80.4*	7.0	79.1*	15.5*
CN1C(=O)NC(c2ccccc2[N+](=O)[O-])C2=C1CCCC2=O (stereo unspecified)	11.0	102.2*	71.2*	5.7	37.9*	62.4*
SMILES	TDP2 inh	PAD4 inh	GSTO1 inh	Fh CTSL1 inh	GSTO1 inh conf	PAD4 confirm
CCCCCCCCN1C(=O)[C@@H](CC(=O)NCC23CC4CC(CC(C4)C2)C3)C[C@@]2(C(=O)OC)C1=C[C@H](C1CCCC1)O[C@@H]2C	8.5	·	·	·	·	·
Nc1c(C(=O)NC2CC2)sc2nc3c(c(-c4ccco4)c12)CC/C3=C/c1ccco1	·	-12.7	62.0*	10.4	36.7*	·
Cc1[nH][nH]c(=O)c1C(c1c(C)[nH][nH]c1=O)c1cn(Cc2cccc3ccccc23)c2ccccc12	60.1*	31.3*	54.8*	2.9	40.6*	24.9*
O=C(Nc1ccccc1)NN(C(=O)CCl)c1ccccc1	4.1	-1.8	82.4*	13.5	87.7*	·
Cc1ccc(-c2cc(NC(=O)CCl)n(-c3ccccc3)n2)cc1	3.5	1.4	73.2*	75.3*	86.4*	·
O=S(=O)(c1ccccc1)c1cc(O)ccc1O	6.6	1.6	64.2*	-1.5	9.3	·
O=c1[nH]c2ccc(Br)cc2c(-c2ccccc2)c1CN1CCOCC1	5.8	5.4	63.7*	-1.0	1.6	·
NC(=O)c1cc(N)ccc1N1CCCC1	10.6	-5.1	51.5*	0.6	5.2	·
CC(C)C(C(=O)Nc1ccccc1)N1C(=O)c2ccccc2C1=O (stereo unspecified)	3.1	-5.8	7.1	6.4	·	·
Cc1ccc(S(=O)(=O)/N=C2/NC(=O)/C(=C\c3ccccc3)S2)cc1	9.3	-7.0	·	·	·	·
O=C(O)c1cc(O)c2c(c1)[C@@H]([C@H]1c3cc(C(=O)O)cc(O)c3C(=O)c3c(O[C@@H]4O[C@H](CO)[C@@H](O)[C@H](O)[C@H]4O)cccc31)c1cccc(OC3O[C@H](CO)[C@@H](O)[C@H](O)[C@H]3O)c1C2=O (stereo partly specified)	21.7	-46.8	84.4*	12.1	80.0*	·
O=C1C(SCCO)=C(SCCO)C(=O)c2ccccc21	77.6*	68.1*	86.6*	78.6*	84.1*	38.8*
Cc1ccc(NC(=O)NNC(=O)CCn2nc(C)c([N+](=O)[O-])c2C)cc1C	-4.0	·	·	·	·	·
CC(C)(C)NC(=O)C(c1cccnc1)N(C(=O)c1cnc[nH]1)c1ccc(C(C)(C)C)cc1 (stereo unspecified)	4.1	·	·	·	·	·
CN(C)S(=O)(=O)c1cccc(N=C2NN=C(c3ccccc3)CS2)c1	-10.1	-0.1	8.1	1.6	·	·
COc1ccc(/C=N/N2CCN(c3ccccc3OC)CC2)cc1OC	8.4	4.1	0.3	-9.3	·	·
COC(=O)c1ccccc1NC1=C/C(=N\S(=O)(=O)c2ccc(C(=O)O)cc2)c2ccccc2C1=O	·	24.7*	86.0*	47.1*	84.8*	66.1*
O=C(NC1CCCCC1)Oc1cc2oc(=O)sc2cc1Br	-2.1	-3.3	51.3*	-0.9	13.6	·
C=CCNc1nc(C(=O)OCC(=O)c2ccc(C)c([N+](=O)[O-])c2)cs1	-8.9	2.1	0.7	-16.9	·	·
COC(=O)CCCC1=CC2=C(c3ccccc3)C(=O)C(C)(OC(=O)C3CCCC3)C(=O)C2=CN1CCCCO (stereo unspecified)	16.3	-11.9	45.4*	14.9	19.3	·
CC(COc1ccc(CC#N)cc1)CN1CCC(C(O)(c2ccccc2)c2ccccc2)CC1 (stereo unspecified)	-16.7	·	·	·	·	·
NC(=NCc1ccccc1)NC(=O)OCc1ccccc1	4.7	·	·	·	·	·
Cc1ccc(C=Nc2ccc(N(C)C)cc2)o1	14.4	25.5*	82.6*	0.1	1.9	-9.1
O=C(NCCN1CCOCC1)NC1(C(F)(F)F)Oc2ccc(Cl)cc2O1 (stereo unspecified)	0.6	-4.2	49.2*	-5.2	6.5	·
O=[N+]([O-])c1ccc(O)c(/C=N/n2c(-c3ccccc3)n[nH]c2=S)c1	-7.2	-0.5	7.0	0.1	·	·
